Most compounds without a hit are left out; they make up all but 5.1% or so of the library.
STAT1 blocker – reduces IFN-gamma driven STAT1 reporter signal; NIH 3T3 STAT1-luciferase reporter, luminescence; inhibition, % at 5.5 µM; hit rate 0.35% among 200,000;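 active means inhibition above a set limit, the mean inhibition across all tested compounds plus 3 SD, cut at about 34% in these data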;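 further: 0% = IFN-gamma with DMSO and 100% = IFN-gamma with 300 µM nifuroxazide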
STAT3 blocker – inhibitors of IL-6 induced STAT3 signaling; AID 862; U3A cells, IL-6 STAT3-luciferase reporter, luminescence; host cell line lacks STAT1; inhibition, % at 5.5 µM; hit rate 0.89% among 190,000;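 active means inhibition above the mean inhibition across all screened compounds plus 3 SD, cut at about 44% in these data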;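 further: 0% = DMSO only wells and 100% = 100 µM nifuroxazide control wells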
STAT3 activator – increases IL-6 driven STAT3 reporter signal; U3A cells, IL-6 STAT3-luciferase reporter, luminescence; 100% = signal with IL-6 EC80 alone; hit rate 0.91% among 190,000; activation (% of control), % at 5.6 µM;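 active means activation above the screen-wide mean of compound activation plus 3 SD, cut at about 130% in these data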;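 further: 0% = background luminescence of wells with medium and substrate only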
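Material: human U3A cells carrying STAT3-luciferase construct. Measured by: reporter luminescence signal. Timing: compound 1 h, then IL-6 6 h at 37 °C.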
STAT1 act – activators of IFN-gamma induced STAT1 signaling; NIH 3T3 STAT1-luciferase reporter, luminescence; 100% = IFN-gamma alone, no compound; activation (% of control), % at 5.5 µM; hit rate 2.6% among 200,000; AID 932;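 active means activation above the screen-wide mean activation plus 3 SD, cut at about 130% in these data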;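 further: raw ratio to IFN-gamma control signal so 100% means no change and 0% no light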
NF-kB neuron act – raises NF-kB expression in human neuronal cells; fold change at 12.5 µM; NF-kB reporter expression; stronger effect = higher value; AID 1239; hit rate 1.6% among 190,000; in the data active means fold change above about 3.3
APP 5'UTR act – APP 5'UTR luciferase reporter activation; SH-SY5Y APP 5'UTR luciferase reporter, luminescence; zero percent = DMSO vehicle wells; activation, % at 2 µM; hit rate 1% among 190,000; AID 1276;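 active means activation above a set limit, based on mean plus 3 SD of controls, cut at about 140% in these data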
Active calls of the source: *; · = no result given.

SMILES | STAT1 blocker | STAT3 blocker | STAT3 activator | STAT1 act | NF-kB neuron act | APP 5'UTR act
O=C1CC(c2cccs2)Sc2nc3ccccc3n21 (configuration not stated) | -32 | -6 | 108 | 129* | 3 | 117
C/C(=N\Nc1nc2ccccc2[nH]1)c1ccc2c(c1)OCO2 | 13 | -9 | 107 | 88 | 1.2 | 36
CCOC(=O)N1CCC(N2CCCC(C(=O)c3ccc4cc(OC)ccc4c3)C2)CC1 (configuration not stated) | 0 | 3 | 102 | 100 | 0.84 | -5
O=C(Nc1cccc([N+](=O)[O-])c1)c1cnccn1 | 1 | 1 | 97 | 99 | 1.2 | 14
CCOC(=O)c1ccc(NC(=O)N2CCc3ccccc32)cc1 | -27 | 10 | 94 | 125 | 7.9* | 205*
Cc1cccc(-c2nc(=S)c3c(o2)CCCC3)c1 | -42 | -14 | 113 | 139* | 2.7 | 118
COc1cc(C(=O)NC2CC(C)(C)NC(C)(C)C2)cc(OC)c1OC | -3 | 9 | 97 | 100 | 1.2 | -9
Cc1cccc(C)c1OC(=O)CCN1C(=O)C2C3C=CC(C4CC34)C2C1=O (configuration not stated) | 7 | -2 | 105 | 92 | 0.83 | 8
Cc1ccc(O)c(C(=O)c2cc(C#N)c3nc4ccccc4n3c2)c1 | -8 | 23 | 89 | 106 | 1.1 | -3
Cc1ccc(NC(=O)c2noc3c2CCc2ccccc2-3)cc1 | -33 | -9 | 114 | 131* | 2.6 | 60
O=C(Nc1ccccc1)c1ccc(S(=O)(=O)N2CCCCC2)cc1 | 6 | 12 | 94 | 95 | 1 | 3
N/C(=N\OC(=O)/C=C/c1ccccc1)c1ccccn1 | -12 | 32 | 78 | 110 | 1.1 | 160*
COc1cc(C)c(Br)cc1S(=O)(=O)NCc1ccccc1 | -3 | 16 | 91 | 102 | 1.4 | 15
O=C(N/N=C/c1cccc(F)c1)c1csc2c1CCCC2 | -48 | -2 | 102 | 142* | 5.5* | 123
O=C(NC1CCCCC1)c1cc2nc3c(c(C(F)(F)F)n2n1)CCCC3 | -40 | 14 | 91 | 130* | 2.4 | 50
COCCn1c(=NC(=O)c2ccc(S(=O)(=O)N3CCc4ccccc4C3)cc2)sc2cc(S(N)(=O)=O)ccc21 | -3 | -29 | 135* | 102 | 1.1 | 9
O=C(Nc1cccc(S(=O)(=O)N2CCCCC2)c1)c1ccc2c(=O)n3c(nc2c1)CCCCC3 | 16 | 23 | 83 | 85 | 0.53 | -4
O=C(COC(=O)COc1ccccc1Cc1ccccc1)Nc1cccnc1Cl | -1 | 0 | 103 | 101 | 1.2 | 12
COc1cc(NC(=S)Nc2ccc(N(C)C(C)=O)cc2)cc(OC)c1 | 6 | 7 | 99 | 92 | 1.2 | 16
Cc1c(-c2ccn[nH]2)cc(NC(=O)c2ccc(Cl)cc2)c(=O)n1N | -1 | 12 | 91 | 102 | 1.1 | 7
S=C(N/N=C/c1ccc(Cl)cc1)N1CCOCC1 | -36 | 6 | 98 | 132* | 1.5 | 27
O=C(Nc1ccccc1)c1ccc(CSc2ncccn2)cc1 | -44 | 12 | 91 | 139* | 2.5 | 152*
O=C(Nc1nccs1)c1ccc(-c2ccc(Cl)cc2)o1 | -41 | 16 | 90 | 138* | 6.1* | 133
Cc1ccc(-c2csc(-c3ccncc3)n2)cc1 | -47 | 5 | 98 | 144* | 2.6 | 70
Cc1ccc(-c2cc(C(=O)NCCN3CCOCC3)no2)cc1 | 0 | 6 | 98 | 100 | 1.1 | 22
SMILES | STAT1 blocker | STAT3 blocker | STAT3 activator | STAT1 act | NF-kB neuron act | APP 5'UTR act
CCN(CC(=O)Nc1ccc(N2CCOCC2)cc1)C(=O)c1ccc(C(F)(F)F)cc1 | -10 | 6 | 99 | 107 | 1.4 | -4
O=C(NC(=S)Nc1ccc2c(c1)OCCO2)c1ccccc1 | -32 | 38 | 73 | 128 | 4.7* | 179*
C=CCNC(=S)NC(=O)c1oc2ccccc2c1C | -40 | -4 | 107 | 134* | 2 | 57
CCOc1cccc2sc(Nc3nc4ccc(NC(C)=O)cc4s3)nc12 | -15 | 7 | 96 | 114 | 1.1 | -3
CC(C)c1ccc(C2=C(O)c3ccccc3C(=O)C2=O)cc1 | -7 | 21 | 85 | 106 | 1.6 | 5
COc1ccc2nc(NC3=NCCC3)sc2c1 | -39 | 15 | 89 | 136* | 2.6 | 51
Cc1ccc(-c2csc(NC(=O)COC(=O)c3cccc(S(=O)(=O)N4CCOCC4)c3)n2)cc1 | -35 | -4 | 104 | 131* | 3.6* | 86
Cc1ccc(-n2ncc3ccccc3c2=O)cc1Cl | -53 | 16 | 91 | 148* | 4.9* | 97
CCC1=NN(C(=O)Cc2ccc([N+](=O)[O-])cc2)C(O)(C(C)(C)C)C1 (configuration not stated) | 19 | 6 | 96 | 83 | 3.5* | 8
CCS(=O)(=O)Nc1cc(-c2nc3cccnc3s2)ccc1C | -39 | -71 | 162* | 135* | 2.5 | 104
CSc1ccccc1-c1nnc(-c2ccc(C)cc2)o1 | -51 | -33 | 132 | 146* | 5* | 80
Cc1cccc(NC(=O)COc2ccc(/C=N\n3cnnc3)cc2)c1 | 8 | -6 | 110 | 93 | 1.2 | -9
CCCCN1C=CC(=C2C(=O)c3ccccc3C2=O)C=C1 | 95* | 112* | 10 | 11 | 0.41 | -58
CCN(CC)c1ccc(NC(=O)c2ccc(Br)o2)cc1 | -33 | -2 | 108 | 133* | 7* | 178*
CCCCSCCCNC(=O)Nc1ccc(CC)cc1 | -1 | -3 | 111 | 99 | 1.2 | 8
Fc1cccc(Cl)c1CSc1nnc2ccccn12 | -29 | 6 | 102 | 125 | 1 | 12
O=C(c1ccco1)N1CCN(c2c([N+](=O)[O-])nn(-c3cccc(Cl)c3)[n+]2[O-])CC1 | 4 | 12 | 99 | 96 | 1.2 | 24
CCOC(=O)c1cccc(COC(=O)c2cccc(-c3nnc(-c4ccccc4)o3)c2)c1 | -30 | -11 | 106 | 131* | 2 | 66
COc1ccc2oc(=O)c(-c3csc(Nc4ccc(O)cc4)n3)cc2c1 | -17 | 21 | 88 | 116 | 3.6* | -7
Cc1ccc(O)c(C2=NCCNC(C(F)(F)F)=C2)c1 | -10 | -4 | 100 | 109 | 1.1 | -2
COc1ccc(OCC(=O)Nc2nc3ccccc3[nH]2)cc1 | -7 | 5 | 99 | 106 | 2.2 | 50
S=c1[nH]nc(-c2cc3c(s2)-c2ccccc2CC3)o1 | -19 | -34 | 133 | 118 | 1.6 | 24
Cc1ccc(Cl)c(OCC(=O)Nc2ccc3c(c2)OCCO3)c1 | -25 | 8 | 97 | 123 | 3.8* | 160*
CC(NC(=O)c1ccc(OC2CCN(Cc3ccccn3)CC2)cc1)c1ccccc1 (configuration not stated) | 1 | 13 | 92 | 97 | 0.85 | 3
CCCCc1n[nH]c2c1/C(=N/O)CC(c1ccccc1)C2 (configuration not stated) | 0 | 38 | 73 | 100 | 1.2 | 8
CCCCc1ccc(NC(=S)NCc2ccccc2OC)cc1 | 0 | -4 | 103 | 100 | 1.1 | 25
Cc1ccc2nc(SCC(=O)c3cc(C)n(C)c3C)[nH]c2c1 | -1 | 23 | 84 | 101 | 3.4* | 5
O=C(NCCN1C(=O)C2C3C=CC(C3)C2C1=O)Nc1cccnc1 (configuration not stated) | 1 | 8 | 101 | 99 | 0.97 | -3

Screens: PubChem, several laboratories
